Assay results: ChEMBL document CHEMBL1124497, “Thromboxane A2 synthetase inhibitors. 2. Syntheses and activities of tetrahydronaphthalene and indan derivatives” (J Med Chem, 1989)

Tests used:
Type in all cases: functional
[1] = organism: Rattus norvegicus; test: In vitro inhibition of thromboxane A2 production in rat platelet-rich plasma.
Outline: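 Citrated rat platelet-rich plasma (4 × 10⁷ platelets) was preincubated with compound for 1 min at room temperature with gentle shaking. Sodium arachidonate (final 0.5 mmol) started the reaction, which ran 5 min at room temperature with vigorous shaking. Indomethacin (final 0.1 mmol) stopped it. After centrifugation (1000g, 5 min), supernatant TXB₂ was measured by radioimmunoassay. IC₅₀ is the concentration giving 50% inhibition of TXB₂ production.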

[2] = test system: Rattus norvegicus; test: Inhibition of thromboxane B2 production in whole blood of rat 75 min after intravenous injection of compound at 0.1 mg/kg; conditions: 1.25 h
Outline: (§1)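 The compound was given intravenously to rats in physiological saline; controls received vehicle. Whole blood was drawn from the external jugular vein under anesthesia at 15, 45 and 75 min. Samples were kept on ice 15 min, clotted at 37 °C for 1 h and centrifuged (1000g, 10 min). Serum TXB₂ was measured by radioimmunoassay and expressed as % inhibition.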

[3] = test system: Rattus norvegicus; test: Inhibition of thromboxane B2 production in whole blood of rats 1 hr following 1 mg/kg p.o.; conditions: route oral
Outline: (§2)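 Rats were dosed orally at 1 mg/kg with compound suspended in water; controls received vehicle. Whole blood was drawn from the external jugular vein under anesthesia at 1, 3 and 6 h, held on ice 15 min, then clotted at 37 °C for 1 h. Serum was separated at 1000g for 10 min. TXB₂, 6-keto-PGF₁α (the PGI₂ metabolite) and PGE₂ were measured by radioimmunoassay. Prostanoid enhancement is expressed as x-fold at 1 h.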

[4] = test system: Rattus norvegicus; test: Inhibition of thromboxane B2 production in whole blood of rats, 3h after a peroral dose of 1.0 mg/kg; conditions: route oral; outline: as §2
[5] = test system: Rattus norvegicus; test: Inhibition of thromboxane B2 production in whole blood of rats, 6 hr after a peroral dose of 1.0 mg/kg; conditions: route oral; outline: as §2
[6] = test system: Rattus norvegicus; test: Inhibition of thromboxane B2 production in whole blood of rat 15 min after intravenous injection of compound at 0.1 mg/kg; conditions: 0.25 h; outline: as §1
[7] = test system: Rattus norvegicus; test: Inhibition of thromboxane B2 production in whole blood of rat 45 min after intravenous injection of compound at 0.1 mg/kg; conditions: 0.75 h; outline: as §1
[8] = test system: Rattus norvegicus; test: Enhancement of prostaglandin E2 levels in serum of incubated whole blood at 1 hr after an oral dose of 1 mg/kg; outline: as §2
[9] = test system: Rattus norvegicus; test: Increase in serum prostaglandin I2 levels in incubated whole blood from rats, 1 hr following 1 mg/kg p.o.; conditions: route oral; outline: as §2
[10] = test system: Rattus norvegicus; test: Inhibition of thromboxane B2 production in whole blood of rats, 1 hr after a peroral dose of 0.1 mg/kg; conditions: route oral
[11] = test system: Rattus norvegicus; test: Inhibition of thromboxane B2 production in whole blood of rats, 4 hr after a peroral dose of 0.1 mg/kg; conditions: route oral
[12] = test system: Rattus norvegicus; test: Inhibition of thromboxane A2 production in whole blood of rats, 4 hr after a peroral dose of 0.1 mg/kg; conditions: route oral
[13] = test system: Rattus norvegicus; test: Inhibition of thromboxane A2 production in whole blood of rats, 4 hr after a peroral dose of 1.0 mg/kg; conditions: route oral

O=C([O-])c1ccc2c(c1)CCC(Cc1cncs1)C2.[Na+] (stereo unspecified) gave an IC50 [1] of 0.14 µM, an inhibition in vivo at 0.1 mg/kg [2] of 75% and an inhibition in vivo at 1 mg/kg [3] of 93%. It also gave an inhibition in vivo at 1 mg/kg [4] of 88%, an inhibition in vivo at 1 mg/kg [5] of 78% and an inhibition in vivo at 0.1 mg/kg [6] of 90%. The inhibition in vivo at 0.1 mg/kg [7] was 87%, the x fold [8] was 5.26 and the x fold [9] was 2.55.

For O=C([O-])c1cccc2c1CCCC2CCc1cncs1.[Na+] (stereo unspecified), the IC50 [1] was 0.37 µM, the inhibition in vivo at 0.1 mg/kg [2] was 67% and the inhibition in vivo at 1 mg/kg [3] was 97%. It also gave an inhibition in vivo at 1 mg/kg [4] of 93%, an inhibition in vivo at 1 mg/kg [5] of 86% and an inhibition in vivo at 0.1 mg/kg [6] of 88%. It also gave an inhibition in vivo at 0.1 mg/kg [7] of 79%, a x fold [8] of 5.63 and a x fold [9] of 2.68.

C/C(=C\c1ccc(Cc2cncs2)cc1)C(=O)O showed an IC50 [1] of 0.22 µM and an inhibition in vivo at 1 mg/kg [3] of 44%.

Compound O=C(O)c1ccc2c(c1)CCCC2CCn1ccnc1 (stereo unspecified) has an IC50 [1] of 14 µM, an inhibition in vivo at 0.1 mg/kg [2] of 46% and an inhibition in vivo at 1 mg/kg [3] of 93%. For the same compound, the inhibition in vivo at 1 mg/kg [4] was 59%, the inhibition in vivo at 1 mg/kg [5] was 28% and the inhibition in vivo at 0.1 mg/kg [6] was 84%. For the same compound, the inhibition in vivo at 0.1 mg/kg [7] was 53%, the x fold [8] was 10.05 and the x fold [9] was 3.38.

O=C(O)/C=C/c1ccc(Cc2cncs2)cc1 showed an IC50 [1] of 1.5 µM and an inhibition in vivo at 1 mg/kg [3] of 39%.

Compound C/C(=C\c1ccc(Cc2cccnc2)cc1)C(=O)O has an IC50 [1] of 0.15 µM, an inhibition in vivo at 1 mg/kg [3] of 71% and an inhibition in vivo at 1 mg/kg [4] of 64%. The inhibition in vivo at 1 mg/kg [5] was 44%, the x fold [8] was 3.87 and the x fold [9] was 2.55.

Compound O=C([O-])C1CCc2cc(Cc3cncs3)ccc2C1.[Na+] (stereo unspecified) has an IC50 [1] of 1.9 µM, an inhibition in vivo at 1 mg/kg [3] of 69% and a x fold [8] of 5.91. For the same compound, the x fold [9] was 2.65.

For O=C([O-])c1ccc2c(c1)CC(Cc1cncs1)C2.[Na+] (stereo unspecified), the IC50 [1] was 0.4 µM, the inhibition in vivo at 0.1 mg/kg [2] was 26% and the inhibition in vivo at 1 mg/kg [3] was 94%. The inhibition in vivo at 1 mg/kg [4] was 87%, the inhibition in vivo at 1 mg/kg [5] was 52% and the inhibition in vivo at 0.1 mg/kg [6] was 77%. It also gave an inhibition in vivo at 0.1 mg/kg [7] of 62%, a x fold [8] of 9.55 and a x fold [9] of 3.52.

Compound O=C(O)c1ccc(OCCc2cncs2)cc1 has an IC50 [1] of 3.8 µM, an inhibition in vivo at 1 mg/kg [3] of 88% and an inhibition in vivo at 1 mg/kg [4] of 83%. The inhibition in vivo at 1 mg/kg [5] was 54% and the x fold [9] was 3.14.

Cl.O=C(O)c1ccc2c(c1)CCC(Cn1ccnc1)C2 (stereo unspecified) gave an IC50 [1] of 1.1 µM, an inhibition in vivo at 0.1 mg/kg [2] of 88% and an inhibition in vivo at 0.1 mg/kg [10] of 85%. It also gave an inhibition in vivo at 1 mg/kg [3] of 98%, an inhibition in vivo at 1 mg/kg [4] of 93% and an inhibition in vivo at 0.1 mg/kg [11] of 76%. The inhibition in vivo at 1 mg/kg [5] was 88%, the inhibition in vivo at 0.1 mg/kg [6] was 95% and the inhibition in vivo at 0.1 mg/kg [7] was 93%. It also gave a x fold [8] of 5.9 and a x fold [9] of 2.91.

With Cl.O=C(O)c1ccc2c(c1)CC(Cn1ccnc1)CC2 (stereo unspecified) the IC50 [1] was 5.6 µM, the inhibition in vivo at 1 mg/kg [3] was 57% and the x fold [8] was 4.27. It also gave a x fold [9] of 1.99.

Work on Cl.O=C(O)c1cccc2c1CCCC2CCn1ccnc1 (stereo unspecified) yielded an IC50 [1] of 5.4 µM, an inhibition in vivo at 0.1 mg/kg [2] of 64% and an inhibition in vivo at 1 mg/kg [3] of 93%. For the same compound, the inhibition in vivo at 1 mg/kg [4] was 93%, the inhibition in vivo at 1 mg/kg [5] was 76% and the inhibition in vivo at 0.1 mg/kg [6] was 79%. It also gave an inhibition in vivo at 0.1 mg/kg [7] of 74%, a x fold [8] of 5.88 and a x fold [9] of 3.02.

Work on O=C(O)c1cccc2c1CCC2CCn1ccnc1 (stereo unspecified) yielded an IC50 [1] of 0.86 µM and an inhibition in vivo at 1 mg/kg [3] of 97%.

Cl.O=C(O)c1ccc2c(c1)CC(Cn1ccnc1)C2 (stereo unspecified) gave an IC50 [1] of 6.6 µM, an inhibition in vivo at 0.1 mg/kg [2] of 51% and an inhibition in vivo at 1 mg/kg [3] of 95%. The inhibition in vivo at 1 mg/kg [4] was 90%, the inhibition in vivo at 1 mg/kg [5] was 74% and the inhibition in vivo at 0.1 mg/kg [6] was 73%. The inhibition in vivo at 0.1 mg/kg [7] was 60%, the x fold [8] was 6.93 and the x fold [9] was 3.57.

With Cl.O=C(O)C1Cc2ccc(Cn3ccnc3)cc2C1 (stereo unspecified) the IC50 [1] was 7.2 µM, the inhibition in vivo at 0.1 mg/kg [2] was 32% and the inhibition in vivo at 1 mg/kg [3] was 87%. It also gave an inhibition in vivo at 1 mg/kg [4] of 75%, an inhibition in vivo at 1 mg/kg [5] of 61% and an inhibition in vivo at 0.1 mg/kg [6] of 58%. For the same compound, the inhibition in vivo at 0.1 mg/kg [7] was 46%, the x fold [8] was 7.27 and the x fold [9] was 3.14.

In the case of Cl.O=C(O)C1CCc2cc(Cn3ccnc3)ccc2C1 (stereo unspecified), the IC50 [1] is reported as 1.4 µM, the inhibition in vivo at 1 mg/kg [3] is reported as 88% and the inhibition in vivo at 1 mg/kg [4] is reported as 69%. For the same compound, the inhibition in vivo at 1 mg/kg [5] was 49%, the x fold [8] was 4.79 and the x fold [9] was 2.22.

O=C(O)CCCC/C=C(\c1ccccc1)c1cccnc1 [(E)-ISBOGREL] showed an IC50 [1] of 0.25 µM, an inhibition in vivo at 0.1 mg/kg [10] of 75% and an inhibition in vivo at 1 mg/kg [3] of 96%. For the same compound, the inhibition in vivo at 0.1 mg/kg [12] was 40% and the inhibition in vivo at 1 mg/kg [13] was 80%.

Cc1c(Cn2ccnc2)c2ccccc2n1CCC(=O)O [DAZMEGREL] gave an IC50 [1] of 12 µM, an inhibition in vivo at 0.1 mg/kg [2] of 29% and an inhibition in vivo at 1 mg/kg [3] of 92%. It also gave an inhibition in vivo at 1 mg/kg [4] of 71%, an inhibition in vivo at 1 mg/kg [5] of 40% and an inhibition in vivo at 0.1 mg/kg [6] of 11%. The inhibition in vivo at 0.1 mg/kg [7] was 46%, the x fold [8] was 5.36 and the x fold [9] was 2.26.

Compound O=C(O)c1ccc(OCCn2ccnc2)cc1 [DAZOXIBEN] has an IC50 [1] of 11 µM, an inhibition in vivo at 1 mg/kg [3] of 50% and an inhibition in vivo at 1 mg/kg [4] of 21%. For the same compound, the inhibition in vivo at 1 mg/kg [5] was 8%, the inhibition in vivo at 0.1 mg/kg [6] was 25% and the inhibition in vivo at 0.1 mg/kg [7] was 6%. The x fold [8] was 3.91 and the x fold [9] was 1.9.

O=C(O)/C=C/c1ccc(Cn2ccnc2)cc1 [OZAGREL] gave an IC50 [1] of 4.5 µM, an inhibition in vivo at 0.1 mg/kg [2] of 46% and an inhibition in vivo at 1 mg/kg [3] of 91%. The inhibition in vivo at 1 mg/kg [4] was 42%, the inhibition in vivo at 1 mg/kg [5] was 11% and the inhibition in vivo at 0.1 mg/kg [6] was 89%. The inhibition in vivo at 0.1 mg/kg [7] was 72%, the x fold [8] was 4.8 and the x fold [9] was 2.5.
